For data set [1], the system named is B16-F10. The data set can be described thus: Inhibition of sialyltransferase in mouse B16-F10 cells assessed as recovery time for sialylation at 51.2 uM pretreated for 3 days followed by washing and re-seeding and measured after 6 days by biotinylated MAL2 lectin-based flow cytometry. The data set is classed as cell-based. The procedure, abridged: (§1)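 B16-F10 cells were pretreated 3 days with 25.6 or 51.2 µM compound or DMSO, washed, reseeded, and sampled daily for 6 days. They were stained with biotinylated MALII (5 µg/ml, 45-60 min, 4 °C) plus streptavidin-PE. Flow cytometry MFI was normalized to control as % lectin binding.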
(A flow cytometer gives signals particle by particle.)

Data set [2] has as its system B16-F10. In words: Effect on total cell surface glycosylation in mouse B16F10 cells assessed as inhibition of biotinylated LCA-lectin binding at 102.4 uM after 3 days by flow cytometry. The data set is classed as cell-based. The conditions noted are these: b16-f10, 72 h. The procedure, abridged: (§2)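 B16-F10 cells were exposed 3 days to 102.4 µM compound or DMSO. Staining used biotinylated lectins (AAL 5, PNA 5, GSL-I 1, LCA 1, PHA-L 1, PSA 1, SJA 1, WGA 1 µg/ml) in carbo-free blocking buffer with 1 mM CaCl and 1 mM MgCl for 45-60 min at 4 °C, then streptavidin-PE for 20 min at 4 °C. Flow cytometry read-out was MFI, mean ± SEM from two independent experiments.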

Data set [3] in a line: Inhibition of sialyltransferase in human THP1 cells assessed as decrease in lectin binding after 3 days by biotinylated MAL2 lectin and streptavidin-PE based flow cytometry. In kind it is cell-based. The procedure, abridged: (§3)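 Each cell line was incubated 3 days with increasing compound concentrations or equivalent DMSO. Cells were stained with biotinylated MALII (5 µg/ml) in carbo-free blocking buffer with 1 mM CaCl/MgCl for 45-60 min at 4 °C, washed in PBS/1% BSA/0.02% azide, then stained with streptavidin-PE for 20 min at 4 °C. For flow cytometry, MFI was normalized to control as % lectin binding.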

Data set [4] deals with B16-F10. In words: Inhibition of sialyltransferase in mouse B16-F10 cells assessed as recovery time for sialylation at 25.6 uM pretreated for 3 days followed by washing and re-seeding and measured after 6 days by biotinylated MAL2 lectin-based flow cytometry. In kind it is cell-based. The procedure, abridged:
as §1

The subject of data set [5] is B16-F10. In words: Cytotoxicity against mouse B16F10 cells assessed as reduction in metabolic activity at 204.8 uM after 3 days by MTT assay. The data set is classed as ADME, cell-based. The conditions noted are these: b16-f10, 72 h. On the technique in general: Tetrazolium assays rely on reduction of a dye to a coloured formazan, in cell work by metabolically active cells.

For data set [6], the system named is B16-F10. The data set can be described thus: Effect on total cell surface glycosylation in mouse B16F10 cells assessed as inhibition of biotinylated PHA-L lectin binding at 102.4 uM after 3 days by flow cytometry. The data set is classed as cell-based. The conditions noted are these: b16-f10, 72 h. The gist of the method: as §2
Data set [7] is described as follows: Inhibition of sialyltransferase in HEK293 cells assessed as decrease in lectin binding after 3 days by biotinylated MAL2 lectin and streptavidin-PE based flow cytometry. In kind it is cell-based, Homo sapiens. The procedure, abridged:
as §3

Data set [8] deals with B16-F10. In words: Effect on total cell surface glycosylation in mouse B16F10 cells assessed as inhibition of biotinylated AAL-lectin binding at 102.4 uM after 3 days by flow cytometry. The data set is classed as cell-based. The conditions noted are these: b16-f10, 72 h. The procedure, abridged: as §2
A short description of data set [9]: Inhibition of sialyltransferase in mouse B16F10 cells assessed as decrease in lectin binding after 3 days by biotinylated MAL2 lectin and streptavidin-PE based flow cytometry. In kind it is cell-based. The gist of the method: as §3
Data set [10] in a line: Inhibition of sialyltransferase in mouse EL4 cells assessed as decrease in lectin binding after 3 days by biotinylated MAL2 lectin and streptavidin-PE based flow cytometry. The data set is classed as cell-based. The gist of the method: as §3
Data set [11] relates to B16-F10. The data set can be described thus: Effect on total cell surface glycosylation in mouse B16F10 cells assessed as inhibition of biotinylated PSA-lectin binding at 102.4 uM after 3 days by flow cytometry. The data set is classed as cell-based. The conditions noted are these: b16-f10, 72 h. The gist of the method: as §2
For data set [12], the system named is B16-F10. The data set can be described thus: Effect on total cell surface glycosylation in mouse B16F10 cells assessed as inhibition of biotinylated GSL1-lectin binding at 102.4 uM after 3 days by flow cytometry. The data set is classed as cell-based. The conditions noted are these: b16-f10, 72 h. The procedure, abridged: as §2
The test system of data set [13] is B16-F10. In words: Relative inhibitory potency, ratio of SiaFAc to compound EC50 for inhibition of sialyltransferase in mouse B16-F10 cells. The data set is classed as cell-based.
A short description of data set [14]: Inhibition of sialyltransferase in mouse 9464D cells assessed as decrease in lectin binding after 3 days by biotinylated MAL2 lectin and streptavidin-PE based flow cytometry. In kind it is cell-based. The procedure, abridged:
as §3

Data set [15] deals with N-acylneuraminate cytidylyltransferase (Mus musculus, UniProt Q99KK2). In words: Prodrug activation in mouse B16F10 cells assessed as CMAS-mediated CMP-SiaFR levels at 51.2 uM after 1 to 24 hrs using fluorinated compounds by reverse-phase ion pairing chromatography/triple quadrupole mass spectrometric analysis. In kind it is cell-based. The gist of the method: (§4)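 B16-F10 cells were incubated 1, 2, 4, 8 or 24 h with 51.2 µM fluorinated analogue or DMSO. Cells were washed with ammonium carbonate buffer (pH 7.4) and snap-frozen in liquid nitrogen. Extraction was twice for 3 min with cold 40% acetonitrile/40% methanol/20% water, followed by centrifugation for 3 min and vacuum drying.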

In data set [16] the test system is B16-F10. The data set can be described thus: Effect on total cell surface glycosylation in mouse B16F10 cells assessed as inhibition of biotinylated SJA-lectin binding at 102.4 uM after 3 days by flow cytometry. In kind it is cell-based. The conditions noted are these: b16-f10, 72 h. The procedure, abridged: as §2
The nature of data set [17]: Inhibition of sialyltransferase in human HeLa cells assessed as decrease in lectin binding after 3 days by biotinylated MAL2 lectin and streptavidin-PE based flow cytometry. In kind it is cell-based. The procedure, abridged: as §3
Data set [18] has as its system B16-F10. The data set can be described thus: Cytotoxicity against mouse B16F10 cells assessed as reduction in metabolic activity at <51.2 uM after 3 days by MTT assay. In kind it is ADME, cell-based. The conditions noted are these: b16-f10, 72 h.
The test system of data set [19] is B16-F10. The data set can be described thus: Inhibition of sialyltransferase in mouse B16-F10 cells assessed as reduction in CMP-Sia pool at 51.2 uM after 1 to 24 hrs using fluorinated compounds by reverse-phase ion pairing chromatography/triple quadrupole mass spectrometric analysis. In kind it is cell-based. The procedure, abridged: as §4
Data set [20] deals with B16-F10. In words: Effect on total cell surface glycosylation in mouse B16F10 cells assessed as inhibition of biotinylated PNA lectin binding at 102.4 uM after 3 days by flow cytometry. The data set is classed as cell-based. The conditions noted are these: b16-f10, 72 h. The procedure, abridged: as §2
Data set [21] has as its system B16-F10. In words: Effect on total cell surface glycosylation in mouse B16F10 cells assessed as inhibition of biotinylated WGA-lectin binding at 102.4 uM after 3 days by flow cytometry. The conditions noted are these: b16-f10, 72 h. In kind it is cell-based. The procedure, abridged: as §2

Calls of active or inactive are those of the source. The calls are words filed in the database; no cut-off is given here. Bounds are passed on as bounds.

What is called EC50 is the concentration needed to bring the measured effect to its halfway point.

Sequence of N-acylneuraminate cytidylyltransferase (Q99KK2 whole entry): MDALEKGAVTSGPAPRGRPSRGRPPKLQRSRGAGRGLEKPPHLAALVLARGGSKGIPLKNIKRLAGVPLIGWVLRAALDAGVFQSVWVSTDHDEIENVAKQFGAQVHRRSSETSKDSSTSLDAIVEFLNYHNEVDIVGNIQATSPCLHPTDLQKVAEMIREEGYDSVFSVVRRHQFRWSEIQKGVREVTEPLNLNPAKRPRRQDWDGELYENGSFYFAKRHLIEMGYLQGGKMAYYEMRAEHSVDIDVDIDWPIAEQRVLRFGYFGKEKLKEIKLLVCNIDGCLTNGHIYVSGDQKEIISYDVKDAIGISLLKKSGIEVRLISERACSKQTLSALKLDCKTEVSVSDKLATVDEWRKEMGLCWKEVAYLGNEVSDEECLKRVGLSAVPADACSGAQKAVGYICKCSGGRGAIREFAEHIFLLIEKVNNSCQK

Regarding `C#CCOC(=O)N[C@H]1[C@H]([C@H](OC(C)=O)[C@@H](COC(C)=O)OC(C)=O)OC(OC(C)=O)(C(=O)OC)[C@H](F)[C@@H]1OC(C)=O` (stereo not given in full), the TIME with B16-F10 [1] is 120 to 144 h. The Activity entry with B16-F10 [2], in the data set with B16-F10 [5], in the data set with B16-F10 [6], in the data set with B16-F10 [8], in the data set on B16-F10 [11] and in the data set on B16-F10 [12] was “Non-Toxic” in each case. The Activity result in the data set with B16-F10 [16], in the data set with B16-F10 [18], in the data set with B16-F10 [20] and in the data set with B16-F10 [21] was “Non-Toxic” each time. Also, the EC50 was 0.42 µM in [3]; 1.19 µM in data set [7]; 0.72 µM in [9]; 51 µM in data set [10]; 10.7 µM in data set [14]; 1.65 µM in data set [17]. In addition, the sialylation recovery time result with B16-F10 [4] is “Active”. Besides, the Ratio EC50 with B16-F10 [13] was 37. In data set [15], the Drug metabolism entry is on record as “Metabolite_Detected”. In the data set with B16-F10 [19], the inhibition result is “Active”.

Regarding `CCOC(=O)N[C@H]1[C@H]([C@H](OC(C)=O)[C@@H](COC(C)=O)OC(C)=O)OC(OC(C)=O)(C(=O)OC)[C@H](F)[C@@H]1OC(C)=O` (stereo not given in full), the TIME with B16-F10 [1] fell in the range of 120 to 144 h. In addition, the Activity result in the data set with B16-F10 [2], in the data set on B16-F10 [5], in the data set with B16-F10 [6], with B16-F10 [8], in the data set on B16-F10 [11] and in the data set with B16-F10 [12] was “Non-Toxic” each time. Moreover, the Activity entry in the data set on B16-F10 [16], in the data set on B16-F10 [18], with B16-F10 [20] and with B16-F10 [21] was “Non-Toxic” in each case. The EC50 was found to be 0.45 µM in data set [3]; 2.02 µM in data set [7]; 1.78 µM in data set [9]; 42 µM in data set [10]; 8.91 µM in data set [14]; 2.02 µM in [17]. In the data set on B16-F10 [4], the sialylation recovery time entry is “Active”. In addition, the Ratio EC50 with B16-F10 [13] came out at 15. In data set [15], the Drug metabolism entry is on record as “Metabolite_Detected”. The inhibition entry in the data set with B16-F10 [19] was “Active”.

On to `C#CCCC(=O)N[C@H]1[C@H]([C@H](OC(C)=O)[C@@H](COC(C)=O)OC(C)=O)OC(OC(C)=O)(C(=O)OC)[C@H](F)[C@@H]1OC(C)=O` (stereo not given in full), for which the TIME in the data set with B16-F10 [1] was in the range of 48 to 72 h. Moreover, the Activity result in the data set on B16-F10 [2], with B16-F10 [5], in the data set on B16-F10 [6], in the data set on B16-F10 [8], in the data set with B16-F10 [11] and in the data set with B16-F10 [12] was “Non-Toxic” each time. Besides, the Activity result in the data set on B16-F10 [16], in the data set on B16-F10 [18], with B16-F10 [20] and in the data set with B16-F10 [21] was “Non-Toxic” each time. In addition, the EC50 in data set [3] was 10.4 µM; in [7], 26.2 µM; in [9], 40.6 µM; in data set [10], above 102 µM; in data set [14], above 102 µM; in data set [17] it was 62.3 µM. For the same compound, the sialylation recovery time entry in the data set on B16-F10 [4] is “Active”. Also, the Ratio EC50 with B16-F10 [13] worked out at 1. Further, the Drug metabolism entry in [15] is reported as “Metabolite_Detected”.

For `COC(=O)C1(OC(C)=O)O[C@@H]([C@H](OC(C)=O)[C@@H](COC(C)=O)OC(C)=O)[C@H](NC(=O)CN=[N+]=[N-])[C@@H](OC(C)=O)[C@H]1F` (stereo not given in full), the TIME with B16-F10 [1] was 48 to 72 h. For the same compound, the Activity result in the data set on B16-F10 [2], in the data set with B16-F10 [5], in the data set on B16-F10 [6], in the data set on B16-F10 [8], with B16-F10 [11] and in the data set on B16-F10 [12] was “Non-Toxic” each time. The Activity entry with B16-F10 [16], with B16-F10 [18], in the data set on B16-F10 [20] and with B16-F10 [21] was “Non-Toxic” in each case. For the same compound, the half-maximal effective concentration (EC50) in [3] is 10.9 µM; in data set [7], 45.6 µM; in data set [9] it was 19.9 µM; in data set [10] it was above 102 µM; in [14], above 102 µM; in [17] it was 80.6 µM. Moreover, the sialylation recovery time result in the data set on B16-F10 [4] was “Active”. Also, the Ratio EC50 in the data set on B16-F10 [13] turned out to be 1.

Regarding `COC(=O)C1(OC(C)=O)O[C@@H]([C@H](OC(C)=O)[C@@H](COC(C)=O)OC(C)=O)[C@H](NC(C)=O)[C@@H](OC(C)=O)[C@H]1F` (stereo not given in full), the TIME in the data set with B16-F10 [1] is 48 to 72 h. For the same compound, the Activity entry in the data set on B16-F10 [2], with B16-F10 [5], in the data set on B16-F10 [6], with B16-F10 [8], in the data set on B16-F10 [11] and with B16-F10 [12] was “Non-Toxic” in each case. Moreover, the Activity entry in the data set on B16-F10 [16], in the data set with B16-F10 [18], with B16-F10 [20] and in the data set with B16-F10 [21] was “Non-Toxic” in each case. In addition, the EC50 in [3] is 8.5 µM; in data set [7], 45.2 µM; in [9] it was 26.8 µM; in data set [10], above 102 µM; in data set [14], above 102 µM; in data set [17], 53 µM. Moreover, the sialylation recovery time entry with B16-F10 [4] is “Active”. In data set [15], the Drug metabolism entry was “Metabolite_Detected”.

Source of the values: ChEMBL document CHEMBL4330094, “Potent Metabolic Sialylation Inhibitors Based on C-5-Modified Fluorinated Sialic Acids” (J Med Chem, 2019).
